This note sets out measurements from ChEMBL document CHEMBL3616442, “Unconventional Knoevenagel-type indoles: Synthesis and cell-based studies for the identification of pro-apoptotic agents” (Eur J Med Chem, 2015).

The source made the active and inactive calls. The calls are words filed in the database; no cut-off is given here.

One test concerns MCF7. The test is described as follows: Induction of cell cycle arrest in human MCF7 cells assessed as accumulation at G2/M phase after 18 hrs by propidium iodide staining based flow cytometric analysis. Type of test: functional. The method, boiled down: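 Propidium iodide/RNase A flow cytometry of ethanol-fixed cells, 10,000 gated events at 488 nm; G2/M fraction measured after 18 h treatment (HL-60, MCF-7) or 24 h (K562); mean ± S.E.M. of three independent experiments.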

Another test addresses Tubulin (Homo sapiens) (UniProt P68371+Q9H4B7+P0DPH7+P68366+Q13509+Q71U36+P04350+Q3ZCM7+P07437+P68363+Q9BQE3+Q6PEY2+Q13885+Q9BVA1+Q9BUF5). Nature of the test: Induction of Tubulin depolymerization in human MCF7 cells by immunofluorescence analysis. It is filed as cell-based. The method, boiled down: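 MCF-7 cells grown and treated on chamber slides, fixed in ice-cold 100% methanol, washed in PBS with 0.1% Triton X-100, blocked 30 min in 5% BSA, then mouse anti-tubulin for 1 h and Alexa 488 secondary for 1 h; DNA counterstained with 0.2 μg/mL propidium iodide for 2 min. Paclitaxel and PBOX-15 served as tubulin controls.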

As to `COc1ccc(-c2[nH]c3ccccc3c2/C=C(\C#N)S(=O)(=O)c2ccccc2)cc1`, the Activity in the test with MCF7 amounted to 40.4%. Besides, the outcome on Tubulin (Homo sapiens) was Active.
